FN deposit inh: inhibitors of fibronectin matrix deposition, primary screen, AH1F cells, Alexa488-fibronectin fluorescence, plate reader | AH1F fibroblasts, overnight | inhibition, % at 12.6 µM | AID 743247, 2014 | 350,000 compounds, 0.086% hits;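 active = mean inhibition across replicates of 30% or more, regardless of how many single replicates reach that level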;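 also: positive control wells lacked labelled fibronectin entirely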
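Assay system: AH1F fibroblast monolayer, labelled fibronectin deposition. Amount: 10000 cells per well. Also added: labelled fibronectin 24 nM. Compound: single-point pinned compound. Incubation: cell attachment 1 h, compound and FN exposure overnight. Detection: fluorescence after three HBSS washes, excitation 485 nm, emission 525 nm. Read-out: inhibition of fibronectin deposition signal.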
TWEAK Fn14 block: inhibitors of TWEAK-Fn14 signaling, primary screen, luciferase reporter cells, uHTS | 360,000 compounds, 2% hits | inhibition, % at 10 µM | TWEAK-stimulated Fn14 reporter cells, luciferase luminescence, 8 h | AID 1159606, 2016; in the data active = inhibition above about 50%
LGR2 inh: inhibitors of bursicon-induced LGR2 CRE-luciferase signal, primary screen, cell-based, HEK293, CRE-luciferase reporter, bursicon stimulation; inhibition, % at 9.99 µM; bursicon-stimulated, 4 h; Drosophila bursicon receptor LGR2 (rickets); AID 720647, 2013; 380,000 compounds, 0.35% hits;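 active = drop in luminescence signal, shown as inhibition above about 50% in the replicate tests, limit read from the data, passing the limit was not always enough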;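 also: agonist challenge used bursicon conditioned medium at about half maximal strength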
XiGFP reactiv: activators of inactive X chromosome reactivation, primary screen, imaging, XiGFP fibroblasts, GFP high-content imaging, set 2. XiGFP mouse fibroblasts, % GFP-positive cells imaging, 3 d; cells co-treated with 5-aza-dC sensitizer; scaled so ellipticine positive control = 100%. activation, % at 7.58 µM. 360,000 compounds, 0.055% hits;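 active = mean normalized replicate activation at least 10% and every replicate at or above 10%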;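 also: 0% = median of on-plate neutral control wells and 100% = ellipticine 6 µM median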
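System: 68-5-11 XiGFP fibroblast line; Timing: 3 days compound exposure; Compound dosing: one concentration, pinned; Benchmarks: positive control ellipticine, 6 µM final; Buffer or medium: DMEM containing 5-aza-dC.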
EWS-Fli block: EWS/Fli-driven NR0B1 reporter inhibitors, primary screen, A673 cells, NR0B1 luciferase, luminescence, MLPCN library; viability-normalised; inhibition, % at 12.6 µM; 350,000 compounds, 0.67% hits; AID 651661, 2012;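 active = mean inhibition of at least 50% after viability correction, with every replicate also passing that limit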;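 also: firefly luciferase signal divided by Alamar Blue viability fluorescence both relative to DMSO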
TROY signal inh: inhibitors of TROY-driven NF-kB signaling, primary screen, Q293 LMP1-TROYcd cells, NF-kB luciferase, uHTS; Q293 LMP1-TROYcd NF-kB luciferase reporter, 4 h; 360,000 compounds, 0.98% hits; inhibition, % at 10 µM;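 active = compounds whose plate-normalised and pattern-corrected inhibition of the luciferase reporter signal at the single screening dose is 50% or more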
DNA binding: DNA binders by acridine orange displacement, dose response, counter-screen for EWS/Fli inhibitor project, biochemical, fluorescence polarization, cherry-pick; shares compounds with EWS-Fli block; salmon sperm DNA acridine orange fluorescence polarization; AC35, µM (series often up to 68 µM), for the others: at the top dose activity change, negative = DNA binding; 640 compounds, 2% hits; AID 720586, 2013;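 active = fitted curve reaches a 35% signal fall AC35 below twice the sample's top valid tested dose, actives reach about 48 µM in these data; inactive = the rest, including activity in the rising direction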;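 also: lower polarization ratio signals compound binding to DNA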
The depositor's hits bear a star; i = inactive; x = no result shown. A selection: hits, their analogues and other compounds. The true share with any hit is near 2.3%.

SMILES	FN deposit inh	TWEAK Fn14 block	LGR2 inh	XiGFP reactiv	EWS-Fli block	TROY signal inh	DNA binding
COc1ccc2c3c(n(C)c2c1)[C@@H](CO)N(C(=O)Nc1ccc(F)cc1)CC31CN(C(=O)c2ccccc2F)C1	x	x	7.9	0.3	9.2	x	x
Cc1ccnc(NC(=O)/C=C/c2ccccc2[N+](=O)[O-])c1	5.3	x	-13.6	0.0	-4.8	x	x
Cc1noc(C)c1S(=O)(=O)N(C)C[C@@H]1Oc2ccc(NC(=O)Nc3ccccc3)cc2CC(=O)N([C@H](C)CO)C[C@@H]1C	x	x	11.1	-0.6	7.7	x	x
O=C(NC(=O)c1ccccc1)Nc1ccccc1	-2.0	71.7*	37.0	0.2	55.8*	10.4	-13.0%
C[C@H](CO)N1C[C@H](C)[C@@H](CN(C)S(=O)(=O)c2ccc(F)cc2)OCCCC[C@H](C)Oc2ccc(NC(=O)c3ccncc3)cc2C1=O	9.4	x	-10.9	0.1	3.3	x	x
CO[C@H]1CN(C)C(=O)c2cc(NC(=O)c3ccc(Oc4ccccc4)cc3)ccc2OC[C@H](C)NC[C@@H]1C	8.0	x	8.5	-0.3	57.9*	x	-17.8%
O=C(N/N=C/c1ccc[nH]1)c1cc(-c2ccc(Cl)cc2)nc2ccccc12	0.1	19.6	10.0	0.0	54.3*	11.1	-6.2%
CN(C)[C@@H]1CCC[C@@H]1OC(=O)C(c1ccccc1)c1ccccc1	x	13.1	7.3	-0.1	87.3*	6.2	-1.4%
Cc1cc(Cl)c2ccc3ccccc3c2n1	-1.2	-2.6	18.3	0.3	-2.2	-15.9	x
CCN1/C(=C/C=C/c2oc3ccc(-c4ccccc4)cc3[n+]2CC)Oc2ccc(-c3ccccc3)cc21	i	55.9*	36.7	102.6*	90.5*	-0.7	22.4µM*
CCCCCCCN(c1ccccc1)[C@@H]1C[C@H]2CCCC(=O)N3CC[C@@H](C1)[C@@H]23	5.6	33.7	52.2*	0.0	62.4*	37.8	2.7%
Cc1cc(Cl)ccc1NC(=O)CCC(=O)N/N=C/c1cc([N+](=O)[O-])ccc1O	x	22.1	40.7	0.1	9.2	24.5	x
C[C@H](CO)N1C[C@H](C)[C@H](CN(C)Cc2ccc(Oc3ccccc3)cc2)Oc2c(NS(=O)(=O)c3cccs3)cccc2C1=O	5.6	x	-6.5	0.1	10.3	x	x
COc1ccc(C(C)(O)c2nc(-c3cccc(F)c3)cs2)cc1 (stereo unspecified)	9.9	9.2	2.1	0.1	52.6*	15.4	1.7%
C[C@@H]1CCCCO[C@H](CN(C)C(=O)C2CCCCC2)[C@@H](C)CN([C@@H](C)CO)C(=O)c2cc(NC(=O)C3CCCCC3)ccc2O1	x	x	-9.0	0.0	11.4	x	x
COC(=O)C[C@@H]1CC[C@H]2[C@H](COc3ccc(NC(=O)Nc4cc(C)cc(C)c4)cc3C(=O)N2C)O1	3.9	x	9.1	0.0	64.3*	x	2.4%
COc1ccc(NC(=O)N(C)C[C@@H]2OCCCC[C@H](C)Oc3ccc(NC(=O)NC(C)C)cc3C(=O)N([C@H](C)CO)C[C@@H]2C)cc1	x	x	-1.0	-1.1	-8.4	x	x
Cc1nc2cc(-c3ccc(Cl)cc3)nn2c(C)c1CCC(=O)NC(C)c1ccc2c(c1)OCCO2 (stereo unspecified)	-10.4	56.1*	-31.2	0.0	56.6*	33.3	1.3%
C/C=C/c1ccc([C@H]2[C@@H](CO)N3C(=O)CN(S(=O)(=O)c4cccc(F)c4)C[C@@H]23)cc1	x	x	-23.1	0.2	52.0*	x	-1.6%
O=S(=O)(c1ccc(Cl)c(Cl)c1)c1snnc1-c1ccccc1	x	77.8*	x	x	x	51.8*	x
Cc1ccc(S[C@]2(C(=O)NCc3ccccc3)CC(=O)N(C3CCCCC3)[C@@H]2c2ccc(CO)cc2I)cc1	x	x	x	x	-2.1	x	x
O=C(O)c1c2c(nc3ccccc13)/C(=C/c1ccc(OC(F)F)cc1)CCC2	0.3	-16.4	-22.8	0.0	-25.7	-38.8	x
c1ccc(CN2CCN(c3ncccn3)CC2)cc1	-1.7	8.2	-4.6	-0.1	-6.2	2.1	x
Cc1ccc(C(=O)/C=C/c2ccccc2[N+](=O)[O-])cc1	-3.3	29.7	-53.1	0.0	5.1	-62.7	x
COc1ccc(C2=Nn3c(nnc3-c3ccccc3OC)SC2)cc1OCC1CC1	3.5	-6.6	34.8	-0.1	61.9*	49.0	-14.2%
SMILES	FN deposit inh	TWEAK Fn14 block	LGR2 inh	XiGFP reactiv	EWS-Fli block	TROY signal inh	DNA binding
CC1(Cc2ccc(Cl)cc2)C(=O)Nc2ccc(-c3cccnc3)cc21 (stereo unspecified)	19.5	83.6*	19.2	0.2	-4.8	53.4*	x
CNC[C@@H]1OCCCC[C@@H](C)Oc2ccc(NS(=O)(=O)c3ccc(C)cc3)cc2C(=O)N([C@H](C)CO)C[C@H]1C	-10.6	x	-7.0	0.1	-2.1	x	x
Cn1nnnc1SCc1cn2cccnc2n1	x	87.0*	x	x	x	x	x
Cc1cc(C(=O)N/N=C2\CC(=O)CC(C)(C)C2)c(C)n1-c1ccc(F)cc1	-7.1	-2.1	-0.6	-0.1	x	-14.7	x
C[C@H](CO)N1C[C@H](C)[C@H](CN(C)Cc2ccccc2)Oc2ccc(NC(=O)CCCCCC(=O)Nc3ccccc3N)cc2CC1=O	x	x	14.1	0.1	56.1*	x	-9.3%
Cc1[nH][nH]c(=O)c1C(c1c(C)[nH][nH]c1=O)c1cn(Cc2ccc(Cl)c(Cl)c2)c2ccccc12	23.1	20.4	-1.5	0.4	53.0*	22.0	2.4%
Oc1c(Cl)cc(Cl)c2cccnc12	0.8	45.3	5.1	0.4	54.2*	63.4*	-3.9%
CCS(=O)(=O)N1CCC(C(=O)Oc2ccc(Cl)cc2)CC1	3.9	-1.8	0.0	0.1	7.8	-4.8	x
O=C(O)c1ccc(-n2ncc(Cl)c(Cl)c2=O)cc1	x	11.4	x	x	x	-19.0	x
COc1ccc(CN(C)c2ncnc3sccc23)c(OC)c1OC	-1.4	21.6	-0.2	0.1	63.0*	-8.0	-6.7%
CCCn1nnc(NC(=S)NC(=O)C(C)(C)C)n1	x	-2.4	12.1	0.0	87.5*	-8.3	0.0%
CN(C)Cc1c(O)ccc2c1O/C(=C\C=C\c1ccccc1)C2=O	2.4	24.7	-40.5	0.0	75.2*	20.8	-39.2%
C[C@@H](NC(=O)C[C@H]1CC[C@H](NC(=O)Nc2ccc3c(c2)OCO3)[C@@H](CO)O1)c1ccccc1	-9.8	x	3.1	0.4	7.3	x	x
COc1cc2c(cc1OC)C(C)N(C(=O)c1cc(Cl)nc(Cl)c1)CC2 (stereo unspecified)	5.4	13.3	-24.4	0.1	56.1*	16.6	0.6%

Compound activity deposited in PubChem BioAssay by several laboratories.
